Reference: article PMC10582678 (Clinical and Translational Science, 2023)

Assays:
[1] = Preclinical safety in rats; type: in vivo; settings: stated in introduction
BTK = BTK (Homo sapiens, UniProt Q06187); assay: BTK receptor occupancy in peripheral blood monocytes; type: in vivo
How it was run: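 Peripheral blood was sampled from healthy adult Chinese subjects given oral test compound or placebo. In the multiple-dose part, samples were taken at 0, 12, 24 and 168 h after the first dose (day 1) and at 0 and 12 h after the last dose (day 10). In the food-effect part, samples were taken at 0, 12, 24 and 120 h postdose. BTK occupancy was measured by validated ELISA (sensitivity 1.784 ng/mL). Negative placebo values were set to 0.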

[2] = Safety, adverse events, multiple ascending doses; type: in vivo, human; settings: for AEs / Abdominal discomfort / Constipation / Decreased leukocyte count / Decreased lymphocyte count / Decreased neutrophil count / Dermatitis allergic / Dyspepsia / Increased ALT / Increased AST / Increased blood bilirubin / Increased blood creatinine / Lethargy / Mouth ulceration / Oropharyngeal pain / Sinus arrythmia / Upper respiratory tract infection / Increased blood cholesterol / Treatment discontinuation due to AEs / Increased blood triglycerides: n (%)
How it was run: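 Safety was monitored by vital signs, clinical laboratory tests, physical examination, 12-lead ECG, AEs and SAEs. AEs were coded with MedDRA 23.1 and graded by CTCAE 5.0. Subjects were discharged 6 days after the last dose, with a follow-up visit 8–14 days after the last dose. The safety set comprised randomized subjects who received active drug or placebo and had post-dose safety data.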

[3] = Plasma pharmacokinetics, single ascending dose; type: in vivo, human; settings: for CL/F / AUC(0-t): mean ± SD; for T last: median (min, max); for Tmax / half-life / AUC(0-inf) / MRT / Vd/F / AUC(0-t) / Cmax: human, plasma; for Tmax / half-life / AUC(0-inf) / MRT / Vd/F / AUC(0-t): oral; for Cmax: po
How it was run: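 Healthy subjects received single oral doses under fasting conditions: 100 mg (three subjects), or 200, 400, 600 or 800 mg in cohorts of eight randomized 6 active:2 placebo, double-blind. Plasma drug was quantified by validated HPLC-tandem accurate mass spectrometry with a calibration range of 5.00–5000 ng/mL. Cmax, Tmax, AUC, t1/2, CL/F, Vz/F and MRT were derived by noncompartmental analysis and reported as mean ± SD (%CV) or median.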

[4] = 18 subjects, MAD 200 to 600 mg for 10 days

BTK, sequence (Q06187 whole entry): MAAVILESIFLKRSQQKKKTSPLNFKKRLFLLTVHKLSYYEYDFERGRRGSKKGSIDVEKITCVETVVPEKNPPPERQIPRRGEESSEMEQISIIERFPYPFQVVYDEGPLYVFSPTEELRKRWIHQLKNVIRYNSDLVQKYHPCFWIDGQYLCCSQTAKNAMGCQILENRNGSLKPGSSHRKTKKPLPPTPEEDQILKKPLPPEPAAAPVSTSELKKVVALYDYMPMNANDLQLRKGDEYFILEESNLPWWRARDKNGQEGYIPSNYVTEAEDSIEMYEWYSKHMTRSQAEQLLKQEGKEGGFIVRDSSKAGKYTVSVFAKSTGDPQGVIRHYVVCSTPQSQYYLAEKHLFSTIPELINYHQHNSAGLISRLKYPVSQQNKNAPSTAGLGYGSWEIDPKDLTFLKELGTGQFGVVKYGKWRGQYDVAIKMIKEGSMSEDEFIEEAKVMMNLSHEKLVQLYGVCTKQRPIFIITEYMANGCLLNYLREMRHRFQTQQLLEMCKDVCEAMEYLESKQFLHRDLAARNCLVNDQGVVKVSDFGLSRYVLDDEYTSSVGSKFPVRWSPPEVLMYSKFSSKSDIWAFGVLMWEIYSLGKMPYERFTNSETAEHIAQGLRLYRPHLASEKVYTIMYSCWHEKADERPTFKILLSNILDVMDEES

## N#CN1C[C@H](n2nc(-c3ccc(Oc4ccc(Cl)cn4)cc3)c(C(N)=O)c2N)CCC12CC2 [SN1011, 5-amino-3-(4-((5-chloro-2-pyridinyl)oxy)phenyl)-1-((6R)-4-cyano-4-azaspiro[2.5]octan-6-yl)-1H-pyrazole-4-carboxamide]
[1]
  safety profile: acceptable safety profile
BTK; MAD groups, 10 days of continuous q.d. administration of 400 and 600 mg
  BTK receptor occupancy: above 80%
BTK; over 24 h after single administration of 600 mg, fasted and fed states
  BTK receptor occupancy: above 83%
[2]; [4]
  blood triglycerides increased: 33.3%
  leucocyte count decreased: 22.2%
  neutrophil count decreased: 27.8%
  number of AEs: 34
  subjects who experienced AEs: 66.7%
[2]; 18 subjects, MAD 200 to 600 mg, all grade 1 or 2
  subjects with at least a treatment-related AE (TRAE): 61.1%
[2]; MAD 200 mg QD, any grade
  AEs: 3 (50.0)
  Abdominal discomfort: 0
  Constipation: 0
  Decreased leukocyte count: 1 (16.7)
  Decreased lymphocyte count: 0
  Decreased neutrophil count: 1 (16.7)
  Dermatitis allergic: 0
  Dyspepsia: 0
  Increased ALT: 1 (16.7)
  Increased AST: 1 (16.7)
  Increased blood bilirubin: 1 (16.7)
  Increased blood creatinine: 0
  Lethargy: 0
  Mouth ulceration: 0
  Oropharyngeal pain: 0
  Sinus arrythmia: 0
  Upper respiratory tract infection: 0
[2]; MAD 200 mg QD
  Increased blood cholesterol: 0
  Treatment discontinuation due to AEs: 0
[2]; MAD 400 mg QD, any grade
  AEs: 4 (66.7)
  Abdominal discomfort: 0
  Constipation: 0
  Decreased leukocyte count: 1 (16.7)
  Decreased lymphocyte count: 0
  Decreased neutrophil count: 2 (33.3)
  Dermatitis allergic: 0
  Dyspepsia: 0
  Increased ALT: 0
  Increased AST: 0
  Increased blood bilirubin: 0
  Increased blood creatinine: 2 (33.3)
  Increased blood triglycerides: 2 (33.3)
  Lethargy: 0
  Mouth ulceration: 0
  Sinus arrythmia: 1 (16.7)
  Upper respiratory tract infection: 1 (16.7)
[2]; MAD 400 mg QD
  Increased blood cholesterol: 0
  Treatment discontinuation due to AEs: 0
[2]; MAD 600 mg QD, any grade
  AEs: 5 (83.3)
  Abdominal discomfort: 1 (16.7)
  Constipation: 1 (16.7)
  Decreased leukocyte count: 2 (33.3)
  Decreased lymphocyte count: 1 (16.7)
  Decreased neutrophil count: 2 (33.3)
  Dermatitis allergic: 2 (33.3)
  Dyspepsia: 1 (16.7)
  Increased ALT: 1 (16.7)
  Increased AST: 1 (16.7)
  Increased blood bilirubin: 1 (16.7)
  Increased blood creatinine: 0
  Increased blood triglycerides: 2 (33.3)
  Lethargy: 1 (16.7)
  Mouth ulceration: 1 (16.7)
  Oropharyngeal pain: 1 (16.7)
  Sinus arrythmia: 0
[2]; MAD 600 mg QD
  Increased blood cholesterol: 0
  Treatment discontinuation due to AEs: 0
[2]; MAD All SN1011, N = 18
  AEs: 12 (66.7)
  Abdominal discomfort: 1 (5.6)
  Constipation: 1 (5.6)
  Decreased leukocyte count: 4 (22.2)
  Decreased lymphocyte count: 1 (5.6)
  Decreased neutrophil count: 5 (27.8)
  Dermatitis allergic: 2 (11.1)
  Dyspepsia: 1 (5.6)
  Increased ALT: 2 (11.1)
  Increased AST: 2 (11.1)
  Increased blood bilirubin: 2 (11.1)
  Increased blood cholesterol: 0
  Increased blood creatinine: 2 (11.1)
  Increased blood triglycerides: 6 (33.3)
  Lethargy: 1 (5.6)
  Mouth ulceration: 1 (5.6)
  Oropharyngeal pain: 1 (5.6)
  Sinus arrythmia: 1 (5.6)
  Treatment discontinuation due to AEs: 0
  Upper respiratory tract infection: 1 (5.6)
[3]; SAD 100 mg
  CL/F: 49.6 ± 13.9 (28%) L/h
  T last: 48.0 (48.0, 72.0) h
[3]; SAD 200 mg
  CL/F: 44.8 ± 15.3 (34%) L/h
  T last: 72.0 (48.0, 96.0) h
[3]; SAD 400 mg
  CL/F: 36.5 ± 9.1 (25%) L/h
  T last: 96.0 (72.0, 144.0) h
[3]; SAD 600 mg
  CL/F: 43.4 ± 19.5 (45%) L/h
  T last: 108.0 (72.0, 144.0) h
[3]; SAD 800 mg
  CL/F: 44.8 ± 22.3 (50%) L/h
  T last: 132.0 (120.0, 144.1) h
[3]
  Tmax: 3 to 5 h
  half-life: 15.5 to 21.8 h
[3]; 100 mg
  AUC(0-inf): 2.11 ± 0.525 µg·h/mL
  MRT: 26.4 ± 1.7 h
  Tmax: 4 h
  Vd/F: 1210 ± 497 L
  half-life: 16.5 ± 2.1 h
  Cmax: 0.0842 ± 0.0164 µg/mL
[3]; 100 mg, AUC0-24, SAD 100 mg
  AUC(0-t): 1.24 ± 0.339 µg·h/mL
[3]; 100 mg, AUC0-t, SAD 100 mg
  AUC(0-t): 1.88 ± 0.523 µg·h/mL
[3]; 200 mg
  AUC(0-inf): 4.92 ± 1.71 µg·h/mL
  MRT: 22.9 ± 4 h
  Tmax: 3 h
  Vd/F: 989 ± 293 L
  half-life: 15.5 ± 2.4 h
  Cmax: 0.293 ± 0.132 µg/mL
[3]; 200 mg, AUC0-24, SAD 200 mg
  AUC(0-t): 3.21 ± 1.19 µg·h/mL
[3]; 200 mg, AUC0-t, SAD 200 mg
  AUC(0-t): 4.7 ± 1.73 µg·h/mL
[3]; 400 mg
  AUC(0-inf): 11.6 µg·h/mL
  MRT: 29.4 ± 9.9 h
  Tmax: 3.5 h
  Vd/F: 997 ± 350 L
  half-life: 19.3 ± 6.5 h
  Cmax: 0.487 ± 0.221 µg/mL
[3]; 400 mg, AUC0-24, SAD 400 mg
  AUC(0-t): 6.51 ± 1.96 µg·h/mL
[3]; 400 mg, AUC0-t, SAD 400 mg
  AUC(0-t): 11.3 µg·h/mL
[3]; 600 mg
  AUC(0-inf): 16.8 µg·h/mL
  MRT: 28.7 ± 8.5 h
  Tmax: 4 h
  Vd/F: 1060 ± 227 L
  half-life: 19.1 ± 6.4 h
  Cmax: 0.674 ± 0.259 µg/mL
[3]; 600 mg, AUC0-24, SAD 600 mg
  AUC(0-t): 9.1 ± 3.42 µg·h/mL
[3]; 600 mg, AUC0-t, SAD 600 mg
  AUC(0-t): 16.4 µg·h/mL
[3]; 800 mg
  AUC(0-inf): 22.3 µg·h/mL
  MRT: 31.1 ± 6.3 h
  Tmax: 5 h
  Vd/F: 1400 ± 760 L
  half-life: 21.8 ± 4.1 h
  Cmax: 0.779 ± 0.405 µg/mL
[3]; 800 mg, AUC0-24, SAD 800 mg
  AUC(0-t): 11.5 µg·h/mL
[3]; 800 mg, AUC0-t, SAD 800 mg
  AUC(0-t): 21.9 µg·h/mL
